The text below walks through data of ChEMBL document CHEMBL1124823, “Antimitotic agents: synthesis of imidazo[4,5-c]pyridin-6-ylcarbamates and imidazo[4,5-b]pyridin-5-ylcarbamates” (J Med Chem, 1990).

Test [1] has as its system Mus musculus. As to the kind of experiment: Increase in life span (ILS) in mice implanted intraperitoneally with lymphocytic leukemia P388 cells at a nontoxic dose of 100 mg/kg. In kind it is functional. As to conditions: P388, ip, route intraperitoneal.
Test [2] deals with L1210. As to the kind of experiment: The compound was tested for cell growth inhibitory activity against lymphoid leukemia L1210 cell line. The test is classed as functional, cell-based. As to conditions: Mus musculus. Put shortly:
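Cultured lymphoid leukemia L1210 cells were grown with agent for 48 h. The value is the micromolar concentration that inhibits proliferation to 50% of control growth.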

For test [3], the system named is L1210. As to the kind of experiment: Concentration that causes a mitotic index (number of cells in mitosis divided by total cells) of cultured lymphoid leukemia L1210 cells. In kind it is functional, Mus musculus. An outline of the steps:
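Cultured lymphoid leukemia L1210 cells were exposed to agent for 12 h. Mitotic index was taken as the number of cells in mitosis divided by total cells. The value is the micromolar concentration giving a mitotic index of 0.5.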

Test [4] has as its system Mus musculus. As to the kind of experiment: Increase in life span (ILS) in mice implanted intraperitoneally with lymphocytic leukemia P388 cells at a nontoxic dose of 100 mg/kg; toxic dose by weight loss when repeated. As to conditions: P388, ip, route intraperitoneal. In kind it is functional.
The test system of test [5] is Mus musculus. As to the kind of experiment: Increase in life span (ILS) in mice implanted intraperitoneally with lymphocytic leukemia P388 cells at a nontoxic dose of 200 mg/kg; toxic dose by weight loss when repeated. In kind it is functional. As to conditions: P388, ip, route intraperitoneal.
Test [6] deals with Mus musculus. As to the kind of experiment: Increase in life span (ILS) in mice implanted intraperitoneally with lymphocytic leukemia P388 cells at a nontoxic dose of 200 mg/kg. The test is classed as functional. As to conditions: P388, ip, route intraperitoneal.
Test [7] deals with Mus musculus. As to the kind of experiment: Increase in life span (ILS) in mice implanted intraperitoneally with lymphocytic leukemia P388 cells at a nontoxic dose of 50 mg/kg. In kind it is functional. The settings on record: P388, ip, route intraperitoneal.
Test [8] concerns Mus musculus. As to the kind of experiment: Increase in life span (ILS) in mice implanted intraperitoneally with lymphocytic leukemia P388 cells at a nontoxic dose of 2 mg/kg. In kind it is functional. As to conditions: P388, ip, route intraperitoneal.

A word on the ILS: it is the gain in survival time of treated over control animals, in per cent. A lower ILS goes with little gain in survival. For orientation: IC50 means the concentration that gives 50% inhibition.

Turning to `CCOC(=O)Nc1cc2c(nc(SCc3ccc4c(c3)OCO4)n2N)c(N)n1`, the ILS at 100 mg/kg in the test on Mus musculus [1] turned out to be 25%. Also, the IC50 in the test with L1210 [2] amounted to 170 nM.

In turn, `CCOC(=O)Nc1cc2c(ncn2/N=C/c2ccccc2)c(N)n1` came in with an MI0.5 in the test with L1210 [3] of 0.61 µM. This compound came in with an ILS at 100 mg/kg with Mus musculus [4] of 39%. For the same compound, in the test with L1210 [2], the half-maximal inhibitory concentration (IC50) came out at 150 nM.

For `CCOC(=O)Nc1cc(N/N=C/c2ccccc2)c2[nH]c(SCc3ccccc3)nc2n1`, the IC50 with L1210 [2] was found to be 46000 nM.

`CCOC(=O)Nc1cc2c(nc(SCc3ccc(OC)cc3)n2N)c(N)n1`: the ILS at 100 mg/kg in the test with Mus musculus [1] worked out at 24%. The same compound had a 50% inhibitory concentration (IC50) in the test on L1210 [2] of 60 nM.

`CCOC(=O)Nc1cc(N/N=C/c2ccccc2)c2[nH]cnc2n1` gave an MI0.5 in the test with L1210 [3] of 0.94 µM. This compound registered an ILS at 100 mg/kg in the test on Mus musculus [4] of 46%. The compound also had an IC50 in the test on L1210 [2] of 250 nM.

As for `CCOC(=O)Nc1cc2c(nc(SCc3ccccc3)n2N)c(N)n1`, the MI0.5 with L1210 [3] came to 1.6 µM. Further, the ILS at 200 mg/kg in the test with Mus musculus [5] was found to be 39%. In the test with L1210 [2], it took 600 nM to reach half-maximal inhibition (IC50).

In turn, `CCOC(=O)Nc1cc2c(nc(S)n2/N=C/c2ccccc2)c(N)n1` had an MI0.5 with L1210 [3] of 11 µM. Further, in the test on Mus musculus [6], the ILS at 200 mg/kg was 6%. Moreover, in the test with L1210 [2], the IC50 amounted to 470 nM.

In the case of `CCOC(=O)Nc1cc(N/N=C/c2ccccc2)c2[nH]c(S)nc2n1`, the MI0.5 in the test on L1210 [3] was 5.5 µM. This compound also yielded an increase in life span (ILS) at 200 mg/kg in the test on Mus musculus [6] of 10%. In the test on L1210 [2], this compound showed an IC50 of 1500 nM.

Take `CCOC(=O)Nc1cc(N(C)/N=C/c2ccccc2)c2nc[nH]c2n1`: the IC50 with L1210 [2] came to 3100 nM.

Turning to `CCOC(=O)Nc1cc(N/N=C/c2ccccc2)c(N)c(N)n1`, the MI0.5 in the test with L1210 [3] is 15 µM. In the test on Mus musculus [7], this compound had an ILS at 50 mg/kg of 4%. The same compound registered a half-inhibitory concentration (IC50) in the test with L1210 [2] of 4600 nM.

Regarding `CCOC(=O)Nc1cc2c(nc(S)n2N)c(N)n1`, the IC50 with L1210 [2] was more than 30000 nM.

Turning to `CCOC(=O)Nc1cc2c(nc(SCc3ccccc3)n2/N=C/c2ccccc2)c(N)n1`, the IC50 with L1210 [2] was 50000 nM.

Compound `CCOC(=O)Nc1cc2[nH]c(-c3ccccc3)nc2c(N)n1` registered an MI0.5 in the test with L1210 [3] of 8 µM. In the test with Mus musculus [6], this compound returned an ILS at 200 mg/kg of 0%. Also, the IC50 in the test on L1210 [2] was determined as 900 nM.

With `CCOC(=O)Nc1cc2c(c(N)n1)N=C(c1ccccc1)CN2`, the MI0.5 with L1210 [3] was 0.0028 µM. Moreover, the ILS at 2 mg/kg with Mus musculus [8] amounted to 51%.
